Test results published in BindingDB's records for doi:10.1021/acs.jmedchem.8b01912 (Monash University, 2019).

Biological target: T1, fMet-Leu-Phe receptor (Homo sapiens, UniProt P21462)
T1 sequence (P21462 whole entry): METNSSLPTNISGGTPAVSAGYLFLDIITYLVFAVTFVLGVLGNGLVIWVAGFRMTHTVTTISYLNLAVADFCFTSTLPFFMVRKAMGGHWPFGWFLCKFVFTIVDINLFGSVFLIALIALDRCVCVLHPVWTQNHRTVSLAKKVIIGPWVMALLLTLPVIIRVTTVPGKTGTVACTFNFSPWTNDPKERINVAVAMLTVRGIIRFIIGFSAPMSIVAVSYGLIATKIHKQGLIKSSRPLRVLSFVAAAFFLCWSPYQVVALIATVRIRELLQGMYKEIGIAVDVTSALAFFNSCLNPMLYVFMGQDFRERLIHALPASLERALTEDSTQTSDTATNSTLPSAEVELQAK
Assay: Biased agonist activity at human FPR1 expressed in FlpIn-CHO cells assessed as intracellular calcium mobilization by Fluo-4-AM dye based fluorescence assay
In short: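 Agonist transduction coefficients (Log(τ/KA)) for each signaling output estimated with an extension of the Black-Leff operational model. Values normalized to a reference ligand and to Ca2+ mobilization as reference pathway, giving ΔLog(τ/KA) and Log(bias factors). Data are mean ± SEM of 4 independent experiments, each performed in duplicate.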

EC50: 0.891 µM
SMILES: CCCCC(C(=O)Nc1ccc(Cl)cc1)n1nc(C)cc(Cc2ccccc2OC)c1=O (stereo unspecified)
